The text below walks through data of ChEMBL document CHEMBL4387734, “Design and synthesis of a novel series of cyanoindole derivatives as potent γ-secretase modulators” (Bioorg Med Chem Lett, 2019).

Series [1] has as its target Gamma-secretase. The experiment in a line: Inhibition of gamma secretase in human SKNBE2 cells expressing human APP695 assessed as reduction in Abeta42 levels incubated for 18 hrs by sandwich ELISA. Background: ELISA stands for enzyme-linked immunosorbent assay.
Series [2] is described as follows: Inhibition of gamma secretase in mouse Neuro2 cells expressing endogenous levels of amyloid precursor protein assessed as reduction in Abeta42 levels incubated for 18 hrs by sandwich ELISA. The format is cell-based. Put shortly: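 IC50 as concentration reducing Aβ42 by 50%; mean of at least 2 determinations; mouse assay.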
For series [3], the target named is Gamma-secretase (Homo sapiens) (UniProt Q96BI3+Q9NZ42+Q8WW43+P49768+Q92542+P49810). In words: Inhibition of gamma secretase in human SKNBE2 cells expressing human APP695 assessed as increase in Abeta38 levels at 10 uM incubated for 18 hrs by sandwich ELISA. Also noted: scale not given: the % may be the effect or the level left. In kind it is cell-based.
A short description of series [4]: Drug concentration in mouse plasma at 30 mg/kg, po measured after 4 hrs by LC/MS/MS method. In kind it is ADME, organism-based. Put shortly: (§1)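 Mice dosed orally at 30 mg/kg; plasma and brain sampled 4 h post-dose; compound quantified by qualified research LC–MS/MS; brain/plasma ratio at 4 h.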
Series [5] in a line: Drug concentration in mouse brain at 30 mg/kg, po measured after 4 hrs by LC/MS/MS method. The settings on record: read-out: Drug uptake. The format is ADME, organism-based. In a few lines: as §1
The test system of series [6] is Mus musculus. The experiment in a line: In vivo inhibition of gamma secretase in mouse increase in Abeta38 levels in brain at 30 mg/kg, po measured after 4 hrs relative to control. The arrangement: scale not given: the % may be the effect or the level left.
The test system of series [7] is Mus musculus. The experiment in a line: In vivo inhibition of gamma secretase in mouse assessed as assessed as reduction in Abeta42 levels in brain at 30 mg/kg, po measured after 4 hrs relative to control. In kind it is functional.
A short description of series [8]: Free drug concentration in mouse brain. The settings on record: in vivo. In kind it is ADME, tissue-based. In a few lines:
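Free brain concentration calculated as fu,b × total brain level (μM), mouse 30 mg/kg p.o., 4 h.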

A short description of series [9]: Fraction of unbound in rat brain.

As for `COc1c(C#N)ccc2[nH]c(-c3cn4c(n3)C(C(C)c3ccc(F)cc3)OCC4)cc12` (stereo unspecified), the IC50 – broadly, the concentration at which inhibition is half-maximal – was 0.219 µM in [1] and 0.339 µM in [2].

With `N#CCCNc1cc(Cc2c(Cl)cccc2Cl)nc(Nc2ccc(C#N)cc2)n1`, the 50% inhibitory concentration (IC50) in series [2] is 0.68 µM. Moreover, the Activity in series [3] is 242%.

With `COc1c(C#N)ccc2[nH]c(-c3cn4c(n3)[C@H](c3ccccc3Cl)C[C@@H](C)C4)cc12` (racemic), the IC50 in series [1] is 0.015 µM.

Turning to `COc1c(C#N)ccc2[nH]c(-c3cn4c(n3)C(c3ccccc3Cl)CC(O)(CO)C4)cc12` (stereo unspecified), the IC50 in series [1] came to 0.039 µM.

In the case of `COc1c(C#N)ccc2[nH]c(-c3nc4n(n3)CCCC4c3ccccc3C(F)(F)F)cc12` (racemic), the IC50 in series [1] was 0.036 µM; in [2] it was 0.036 to 0.038 µM.

Take `Cn1c(-c2nc3n(n2)CCCC3c2ccccc2C(F)(F)F)cc2cc(C#N)ccc21` (racemic): the IC50 in series [1] was 4 µM; in [2] it was above 10 µM.

For `Cc1cn(-c2ccc3[nH]c(-c4nc(-c5cccc(C(F)(F)F)c5)n(C)n4)cc3c2)cn1`, the IC50 in series [2] was 0.085 µM.

As for `Cc1cn(-c2ccc3[nH]c(-c4nc5n(n4)CCCC5c4ccccc4C(F)(F)F)cc3c2)cn1` (stereo unspecified), the IC50 in series [2] came to 0.046 µM.

Turning to `COc1c(C#N)ccc2[nH]c(-c3cn4c(n3)[C@@H](c3ccccc3C(F)(F)F)OCC4)cc12`, the IC50 in series [1] came out at 0.347 µM; in [2], 0.251 µM.

For `N#Cc1ccc2cc(-c3nc4n(n3)CCCC4c3ccccc3C(F)(F)F)[nH]c2c1` (racemic), the concentration for half-maximal inhibition (IC50) in [1] was found to be 3.98 µM; in series [2], 8.5 µM.

Regarding `COc1c(C#N)ccc2[nH]c(-c3nc4n(n3)CCO[C@H]4c3ccccc3C(F)(F)F)cc12`, the IC50 in series [1] came to 0.045 µM; in series [2], 0.042 µM. For the same compound, the concentration at 4 h in series [4] came to 5.4 µM; in [5] it was 10.5 µM. Moreover, in series [6], the Activity came out at 39%. Besides, the inhibition in vivo (as a rule, how much of the control response was suppressed) at 30 mg/kg in [7] stood at 46%.

On to `COc1c(C#N)ccc2[nH]c(-c3cn4c(n3)[C@H](c3ccccc3Cl)O[C@H](C)C4)cc12`, for which the IC50 in series [1] is 0.017 µM.

On to `CCc1cc(CCC#N)ccc1N1CCc2c(C)nc(Nc3ccc(C#N)cc3)nc21`, for which the half-inhibitory concentration (IC50) in series [2] came to 0.78 µM. Besides, the Activity in series [3] was 240%.

Regarding `COc1cc2[nH]c(-c3nc4n(n3)CCCC4c3ccccc3C(F)(F)F)cc2cc1C#N` (racemic), the IC50 worked out at 0.107 µM in [1] and 0.166 µM in [2].

For `COc1c(C#N)ccc2[nH]c(-c3cn4c(n3)[C@H](c3c(F)cccc3C(F)(F)F)OCC4)cc12`, the IC50 in [1] was determined as 0.036 µM; in series [2], 0.042 µM. For the same compound, the results for the concentration at 4 h in series [4] and in [5] were 11.3 µM and 18.7 µM, respectively. Further, the Activity in [6] is 136%. In series [7], the inhibition in vivo at 30 mg/kg stood at 40%.

With `COc1c(C#N)ccc2[nH]c(-c3nc4n(n3)CCO[C@H]4c3ccc(F)cc3C)cc12`, the concentration for half-maximal inhibition (IC50) in series [1] came to 0.032 µM; in series [2], 0.034 µM. Also, the concentration at 4 h in series [4] is 1.52 µM; in [5], 1.71 µM. For the same compound, the Activity in series [6] is listed as -12%. Further, in series [7], the inhibition in vivo at 30 mg/kg is 5%.

With `COc1c(C#N)ccc2[nH]c(-c3cn4c(n3)[C@H](c3ccccc3C(F)(F)F)OCC4)cc12` (single isomer, unassigned), the “Drug uptake(free)” value in series [8] worked out at 0.034 µM. Moreover, the values for the IC50 in [1] and in series [2] were 0.018 µM and 0.019 µM, respectively. Besides, the concentration at 4 h in series [4] amounted to 8.4 µM; in series [5] it was 16.4 µM. Further, the Activity in series [6] is given as 10%. In series [9], this compound showed a Fu of 0.21%. For the same compound, the inhibition in vivo at 30 mg/kg in [7] is 73%.

As to `COc1c(C#N)ccc2[nH]c(-c3nc4n(n3)CCO[C@H]4c3cccc(F)c3C)cc12`, in [8], the “Drug uptake(free)” value came out at 0.009 µM. The figures for the IC50 in series [1] and in series [2] were 0.031 µM and 0.019 µM, respectively. In addition, the concentration at 4 h in series [4] came to 2.5 µM; in series [5] it was 5.5 µM. In addition, the Activity in series [6] was 60%. The compound further returned a Fu in [9] of 0.17%. The inhibition in vivo at 30 mg/kg in series [7] stood at 33%.

Regarding `COc1nc(/C=C/c2nc3n(n2)CCC[C@H]3c2ccccc2C(F)(F)F)ccc1-n1cnc(C)c1` [E-2212], the IC50 in series [2] amounted to 0.011 µM.

In the case of `COc1cc(Nc2cccn3cc(-c4ccc(F)cc4)nc23)ccc1-n1cnc(C)c1`, the IC50 in series [2] came out at 0.182 µM.

Consider `COc1c(C#N)ccc2[nH]c(-c3cn4c(n3)C(c3ccc(F)cc3C)CCC4)cc12` (racemic), for which the IC50 worked out at 0.112 µM in series [1] and 0.05 µM in [2]. Also, the concentration at 4 h in series [4] worked out at 4.5 µM; in series [5], 1.9 µM. In addition, the Activity in series [6] is 17%. For the same compound, the inhibition in vivo at 30 mg/kg in [7] was determined as 51%.

Take `COc1c(C#N)ccc2[nH]c(-c3cn4c(n3)[C@H](c3ccccc3Cl)OCC4)cc12`: the “Drug uptake(free)” value in [8] was 0.112 µM. In addition, the values for the half-maximal inhibitory concentration (IC50) in series [1] and in series [2] were 0.026 µM and 0.023 µM, respectively. The results for the concentration at 4 h in series [4] and in series [5] were 8.3 µM and 23.8 µM, respectively. In addition, the Activity in [6] is reported as 61%. The same compound displayed a Fu in series [9] of 0.47%. For the same compound, the inhibition in vivo at 30 mg/kg in series [7] is 60%.

With `COc1nc(Nc2cccc3c2nc(-c2cccc(C(F)(F)F)c2)n3C)ccc1-n1cnc(C)c1`, the IC50 in [2] came out at 0.007 µM.

Turning to `COc1cc(Nc2cccn3cc(-c4ccc(F)cc4)nc23)ccc1C#N`, in [2], the IC50 is above 10 µM.

For the compound `COc1c(C#N)ccc2[nH]c(-c3nc4n(n3)CCO[C@H]4c3cc(C(F)(F)F)ccc3F)cc12`, the values for the IC50 in [1] and in series [2] were 0.098 µM and 0.107 µM, respectively.

As to `COc1c(C#N)ccc2[nH]c(-c3cn4c(n3)C(c3ccccc3Cl)CC(C)(O)C4)cc12` (stereo unspecified), the half-inhibitory concentration (IC50) in series [1] is 0.022 µM.

Regarding `COc1c(C#N)ccc2[nH]c(-c3nc4n(n3)CCO[C@H]4c3cccc(F)c3C(F)(F)F)cc12`, the “Drug uptake(free)” value in [8] stood at 0.009 µM. In addition, the concentration for half-maximal inhibition (IC50) in [1] and in [2] was 0.059 µM throughout. Further, the concentration at 4 h in [4] amounted to 1.7 µM; in series [5], 9.6 µM. Also, in series [6], the Activity was found to be 19%. The Fu in series [9] is 0.09%. For the same compound, the inhibition in vivo at 30 mg/kg in [7] amounted to 2%.

On to `COc1c(C#N)ccc2[nH]c(-c3cn4c(n3)[C@H](c3ccccc3Cl)O[C@@H](C)C4)cc12`, for which the IC50 in [1] was found to be 0.066 µM.

As to `COc1c(C#N)ccc2[nH]c(-c3cn4c(n3)[C@H](c3cc(C(F)(F)F)ccc3F)OCC4)cc12`, the results for the half-maximal inhibitory concentration (IC50) in [1] and in series [2] were 0.041 µM and 0.074 µM, respectively. The concentration at 4 h turned out to be 10.6 µM in series [4] and 16.3 µM in series [5]. For the same compound, the Activity in series [6] worked out at 41%. Also, in [7], the inhibition in vivo at 30 mg/kg was found to be 35%.

In the case of `COc1c(C#N)ccc2[nH]c(-c3nc4n(n3)CCO[C@@H]4c3ccccc3C(F)(F)F)cc12`, the concentration for half-maximal inhibition (IC50) was found to be 0.603 µM in [1] and 0.295 µM in series [2].

In the case of `COc1c(C#N)ccc2[nH]c(-c3nc4n(n3)CCOC4c3ccccc3C(F)(F)F)cc12` (racemic), the IC50 in series [1] turned out to be 0.072 µM; in series [2], 0.041 µM.

For `COc1cc(/C=C/c2nc3n(n2)CCC[C@H]3c2ccccc2C(F)(F)F)ccc1C#N`, in series [2], the IC50 amounted to 0.275 µM.

For `N#Cc1ccc2[nH]c(-c3nc4n(n3)CCCC4c3ccccc3C(F)(F)F)cc2c1` (racemic), the half-inhibitory concentration (IC50) in series [1] came to 0.117 µM; in [2], 0.186 µM.

Regarding `COc1c(C#N)ccc2[nH]c(-c3cn4c(n3)[C@H](c3ccc(F)cc3C)OCC4)cc12`, in [8], the “Drug uptake(free)” value is 0.016 µM. The IC50 came to 0.023 µM in series [1] and 0.016 µM in series [2]. Further, the results for the concentration at 4 h in [4] and in [5] were 9.2 µM and 6.9 µM, respectively. Further, in series [6], the Activity is given as 122%. In series [9], this compound gave a Fu of 0.23%. In [7], the inhibition in vivo at 30 mg/kg was 45%.

As to `N#Cc1ccc(Nc2nc(Cc3c(Cl)cccc3Cl)cc(NCC(O)c3ccccc3)n2)cc1` (stereo unspecified), the IC50 in series [2] is 1.67 µM. In [3], the Activity is 244%.

Take `COc1c(C#N)ccc2[nH]c(-c3nc4n(n3)CCCC4c3ccc(F)cc3C)cc12` (racemic): the concentration for half-maximal inhibition (IC50) was 0.025 µM in series [1] and 0.028 µM in series [2]. The concentration at 4 h in [4] was determined as 0.75 µM; in series [5], 0.69 µM. Also, the Activity in series [6] is -9%. Also, in series [7], the inhibition in vivo at 30 mg/kg worked out at 45%.

In the case of `COCc1ccccc1[C@@H]1OCCn2cc(-c3cc4c(OC)c(C#N)ccc4[nH]3)nc21`, the values for the half-maximal inhibitory concentration (IC50) in series [1] and in series [2] were 0.11 µM and 0.085 µM, respectively.
